One data set concerns Cc1c(Cc2cncnc2N)csc1CCO. Put plainly: (§1) Ratio of kcat to Km for thiamine […]. The essentials: (§2)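 Enzymatic TPPK assay with kcat/Km derived, run in triplicate. The value is the average, with data within 2-fold of the mean.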
Data set [1] has as its system Cc1ncc(Cn2c(C)c(CCO)sc2=O)c(N)n1. Described as §1. The essentials: as §2
In data set [2] the test system is Cc1ncc(Cc2c(C)c(CCO)nn2C)c(N)n1. The data set is described as §1. The essentials: as §2
Data set [3] relates to Cc1c(Cc2cnc(C(C)C)nc2N)csc1CCO. The description is as §1. A digest of the protocol: as §2
Data set [4] relates to CC(=O)Nc1ncc(Cc2csc(CCO)c2C)c(N)n1. The description is as §1. A digest of the protocol:
as §2

Data set [5] relates to Cc1c(Cc2cnc(C3CC3)nc2N)csc1CCO. Described as §1. The essentials: as §2
In data set [6] the test system is Cc1c(Cc2cnc(C(F)(F)F)nc2N)csc1CCO. The data set is described as §1. A digest of the protocol: as §2
Data set [7] has as its system Cc1ncc(C[n+]2csc(CCO)c2C)c(N)n1. Described as §1. The essentials: as §2
In data set [8] the test system is Cc1c(Cc2cnc(-c3ccccc3)nc2N)csc1CCO. The data set is described as §1. The essentials:
as §2

For data set [9], the system named is Cc1ncc(Cc2csc(CCO)c2C)c(N)n1. Described as §1. A digest of the protocol: as §2

By kcat/Km is commonly meant the second-order rate constant that governs catalysis at low substrate concentration. “Thiamine pyrophosphokinase 1 (Homo sapiens), Q9H3S4”: the kcat/Km was 1.2 10^-5/nM/s with Cc1c(Cc2cncnc2N)csc1CCO; 1 10^-5/nM/s in data set [1]; 1.9 10^-5/nM/s in data set [2]; 2.4 10^-5/nM/s in data set [3]; 1.1 10^-6/nM/s in data set [4]; 2.7 10^-5/nM/s in data set [5]. For the same substance, the kcat/Km in [6] is 8.5 10^-4/nM/s; in [7], 1.2 10^-5/nM/s; in data set [8], 1 10^-6/nM/s; in data set [9], 3.4 10^-5/nM/s.

These data come from ChEMBL document CHEMBL1143161, “Non-charged thiamine analogs as inhibitors of enzyme transketolase” (Bioorg Med Chem Lett, 2008).
